Reference: ChEMBL document CHEMBL3576833, “Design and Synthesis of Acetylenyl Benzamide Derivatives as Novel Glucokinase Activators for the Treatment of T2DM” (ACS Med Chem Lett, 2015)
pEC50: −log10 of the molar value. Converted amounts (≈) assume the structure as drawn.

Legend:
[1] = target: T1, Hexokinase-4 (Homo sapiens, UniProt P35557); test: Activation of recombinant human pancreatic glucokinase using 10 mM glucose as substrate by G6PDH coupled assay
T1 sequence (P35557 whole entry): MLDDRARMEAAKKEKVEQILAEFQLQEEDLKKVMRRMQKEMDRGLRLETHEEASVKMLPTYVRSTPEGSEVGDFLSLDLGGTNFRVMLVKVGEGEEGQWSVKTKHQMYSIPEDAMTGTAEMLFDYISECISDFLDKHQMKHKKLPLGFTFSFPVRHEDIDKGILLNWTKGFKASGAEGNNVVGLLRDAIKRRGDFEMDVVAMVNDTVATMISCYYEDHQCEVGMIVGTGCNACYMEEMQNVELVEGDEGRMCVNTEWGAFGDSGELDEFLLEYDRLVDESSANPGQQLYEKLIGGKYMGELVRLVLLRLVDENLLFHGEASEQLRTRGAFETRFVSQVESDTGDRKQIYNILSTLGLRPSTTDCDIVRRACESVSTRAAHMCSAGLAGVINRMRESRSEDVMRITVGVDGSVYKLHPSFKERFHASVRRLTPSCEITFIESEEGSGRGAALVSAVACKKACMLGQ
How it was run: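 Recombinant human pancreatic glucokinase, with glucose at 10 mM. Activity was read as the increase in GK enzyme activity. EC50, Vmax and S0.5 were derived from this. Values are means of triplicate runs.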

[2] = tested on: Mus musculus; test: Antidiabetic activity in C57BL/6 mouse assessed as reduction of blood glucose AUC at 50 mg/kg, po administered 30 mins prior to glucose challenge measured over 180 mins by OGTT relative to vehicle-treated control; assay type: functional; set-up: scale not given: the % may be the effect or the level left
How it was run: (§1)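 Oral glucose tolerance test in C57BL/6J mice with oral dosing. Blood glucose was followed after the glucose challenge, and the result was expressed as the % reduction in blood glucose AUC.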

[3] = tested on: Mus musculus; test: Antidiabetic activity in C57BL/6 mouse assessed as reduction of blood glucose AUC at 30 mg/kg, po administered 30 mins prior to glucose challenge measured over 180 mins by OGTT relative to vehicle-treated control; assay type: functional; set-up: scale not given: the % may be the effect or the level left; how it was run: as §1
[4] = tested on: Mus musculus; test: Toxicity in C57BL/6J mouse assessed as hypoglycemic effect at 30 mg/kg, po after 60 mins; assay type: organism-based; details: in vivo, 1 h
How it was run: (§2)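 Fasted glucose tolerance test in C57BL/6J mice. Animals were fasted and dosed orally, with no glucose challenge. Blood glucose was measured at 60 min.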

[5] = Apparent permeability of the compound by PAMPA; assay type: physicochemical
[6] = tested on: Mus musculus; test: Antidiabetic activity in C57BL/6J mouse assessed as blood glucose level at 30 mg/kg, po after 60 mins by fasted glucose tolerance test; assay type: functional; how it was run: as §2
[7] = Clearance in ICR mouse at 3 mg/kg, iv and 10 mg/kg, po; assay type: ADME, organism-based; details: in vivo
[8] = Solubility of the compound at pH 7.4; assay type: physicochemical; details: buffer
[9] = Volume of distribution at steady state in ICR mouse at 3 mg/kg, iv and 10 mg/kg, po; assay type: ADME, organism-based; details: in vivo, read-out: Vdss
[10] = Oral bioavailability in ICR mouse at 10 mg/kg; assay type: ADME, organism-based; details: in vivo
[11] = Elimination half life in ICR mouse at 3 mg/kg, iv and 10 mg/kg, po; assay type: ADME, organism-based; details: in vivo, read-out: beta t1/2 (converted)

SMILES	pEC50 [1]	Activity [2] [%]	other results
COCC#Cc1cc(O[C@@H](C)COC)cc(C(=O)Nc2ccn(C)n2)c1	5.73	–	–
COC[C@H](C)Oc1cc(C#CCOC2CCCCO2)cc(C(=O)Nc2ccn(C)n2)c1 (stereo not given in full)	8.22	44.7	–
COC[C@H](C)Oc1cc(C#CCN(C)C)cc(C(=O)Nc2ccn(C)n2)c1	5.11	–	–
COC[C@H](C)Oc1cc(C#CCNc2ncccn2)cc(C(=O)Nc2ccn(C)n2)c1	6.52	–	–
COC[C@H](C)Oc1cc(C#Cc2ccccc2OC)cc(C(=O)Nc2ccn(C)n2)c1	7.68	–	Activity [3]: 49.1%
COC[C@H](C)Oc1cc(C#Cc2ccc3[nH]ccc3c2)cc(C(=O)Nc2ccn(C)n2)c1	7.92	–	–
COC[C@H](C)Oc1cc(C#Cc2ccc3c(c2)OCO3)cc(C(=O)Nc2ccn(C)n2)c1	7.52	–	–
COC[C@H](C)Oc1cc(C#Cc2ccc(N)cc2)cc(C(=O)Nc2ccn(C)n2)c1	7.47	53.5	–
COC[C@H](C)Oc1cc(C#Cc2cccc(N)c2)cc(C(=O)Nc2ccn(C)n2)c1	7.57	52.1	Activity [4]: Non-toxic; Papp [5]: 3.43 ×10⁻⁶ cm/s; Activity [6]: >55 mg/dL; clearance [7]: 43.2 mL/min/kg; solubility [8]: 22.2 µM (≈ 8.98 µg/mL); Vd [9]: 1.44 L/kg; bioavailability [10]: 49%; half-life [11]: 1.1 h; Activity [3]: 47.4%
COC[C@H](C)Oc1cc(C#Cc2cccc(N(C)C)c2)cc(C(=O)Nc2ccn(C)n2)c1	7.43	43.7	–
CCN(CC)c1cccc(C#Cc2cc(O[C@@H](C)COC)cc(C(=O)Nc3ccn(C)n3)c2)c1	6.79	–	–
COC[C@H](C)Oc1cc(C#Cc2cccc(NCCN(C)C)c2)cc(C(=O)Nc2ccn(C)n2)c1	8.22	–	Activity [3]: 56%
COCCNc1cccc(C#Cc2cc(O[C@@H](C)COC)cc(C(=O)Nc3ccn(C)n3)c2)c1	7.41	–	Activity [3]: 41%
COC[C@H](C)Oc1cc(C#Cc2cccc(NCCn3ccnc3C)c2)cc(C(=O)Nc2ccn(C)n2)c1	8.05	–	–
N[C@@H](CC(=O)N1CCn2c(nnc2C(F)(F)F)C1)Cc1cc(F)c(F)cc1F [SITAGLIPTIN]	–	–	Activity [3]: 22.6%

Continued, in another order:

pEC50 [1]	SMILES	Activity [2] [%]	other results
7.41	COC[C@H](C)Oc1cc(C#Cc2cccc(O)c2)cc(C(=O)Nc2ccn(C)n2)c1	–	–
8.22	COC[C@H](C)Oc1cc(C#Cc2cccc(NCCN3CCCC3)c2)cc(C(=O)Nc2ccn(C)n2)c1	51.4	–
8.22	COC[C@H](C)Oc1cc(C#Cc2cccc(NCCN3CCCCC3)c2)cc(C(=O)Nc2ccn(C)n2)c1	54	–
7.70	COC[C@H](C)Oc1cc(C#Cc2cccc(NCCN3CCOCC3)c2)cc(C(=O)Nc2ccn(C)n2)c1	47.9	–
7.28	COC[C@H](C)Oc1cc(C#Cc2cccc(OC(C)C)c2)cc(C(=O)Nc2ccn(C)n2)c1	–	–
7.34	COC[C@H](C)Oc1cc(C#Cc2cccc(OCC#N)c2)cc(C(=O)Nc2ccn(C)n2)c1	–	–
8.22	COC[C@H](C)Oc1cc(C#Cc2cccc(OCCN3CCCC3)c2)cc(C(=O)Nc2ccn(C)n2)c1	51.6	–
8.15	COC[C@H](C)Oc1cc(C#Cc2cccc(OCCN3CCCCC3)c2)cc(C(=O)Nc2ccn(C)n2)c1	46	–
7.80	COC[C@H](C)Oc1cc(C#Cc2cccc(OCCN3CCOCC3)c2)cc(C(=O)Nc2ccn(C)n2)c1	–	–
